Laboratory results: ChEMBL document CHEMBL1124462, “Synthesis, DNA binding, and biological evaluation of synthetic precursors and novel analogues of netropsin” (J Med Chem, 1989)
Converted amounts (≈) assume the structure as drawn.

Tests used:
Nucleic Acid [1] = experiment: Ratio of association constant of poly (dA-dT) and poly (dG-dC); type: nucleic-acid assay
Procedure, shortened: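 Kapp for poly(dA-dT) and for poly(dG-dC) is each determined by ethidium bromide competition in 0.01 M cacodylate, pH 7.0, 25 °C, with 1.26 μM ethidium and 1 μM polynucleotide. IC50 comes from a fitted competition sigmoid and is converted to Kapp assuming a four-base-pair binding size. The ratio is taken between the two polynucleotides.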

Nucleic Acid [2] = experiment: Association constant against polynucleotide poly (dG-dC); type: nucleic-acid assay
Procedure, shortened: (§1)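 Competition with ethidium bromide binding at 25 °C in 0.01 M cacodylate buffer, pH 7.0, with 1.26 μM ethidium bromide and 1 μM polynucleotide. Bound ethidium is estimated from its fluorescence increase (V = 34 for poly(dA-dT), 25 for poly(dG-dC)). IC50 for 50% ethidium displacement comes from a fitted competition sigmoid. Kapp is calculated from IC50 assuming a binding size of four base pairs.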

[3] = test system: Mammalian orthoreovirus 1; experiment: Minimum inhibitory concentration required to reduce reovirus-1 induced cytopathogenicity by 50% in african green monkey (VeroB)cells; type: functional
Procedure, shortened: (§2)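 Cell cultures (PRK, HeLa or Vero B) are infected at 100 × CCID50. Cytopathogenicity is recorded once it reaches completion in the untreated virus-infected controls. The minimum inhibitory concentration is given in μg/mL.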

Human alphaherpesvirus 2 = experiment: Minimum inhibitory concentration required to reduce herpes simplex virus-2(G) induced cytopathogenicity by 50% in primary rabbit kidney cells (PRK); type: functional; procedure, shortened: as §2
[4] = Dose required to inhibit Human T-Lymphoblast (Molt/4F) cell proliferation by 50%; type: functional; settings: read-out: CD50 (the source's name)
Nucleic Acid [5] = experiment: Association constant against the polynucleotide poly (dA-dT).; type: nucleic-acid assay; procedure, shortened: as §1
FM3A = experiment: In vitro inhibition of FM3A (murine mammary carcinoma) cell proliferation.; type: functional; settings: Mus musculus, read-out: CD50 (the source's name)
Vero [6] = experiment: Minimum inhibitory concentration required to reduce Coxsackie virus B4 induced cytopathogenicity by 50% in african green monkey (VeroB) cells; type: functional, Coxsackievirus B4; settings: Chlorocebus sabaeus; procedure, shortened: as §2
Oryctolagus cuniculus = organism: Oryctolagus cuniculus; experiment: Minimum cytotoxic concentration required to cause a microscopically detectable alteration of normal cell morphology and show antiviral activity in primary rabbit kidney (PRK) cells; type: functional
HeLa [7] = experiment: Minimum inhibitory concentration required to reduce Coxsackie virus B4 induced cytopathogenicity by 50% in HeLa cells; type: functional; settings: Homo sapiens; procedure, shortened: as §2
Human alphaherpesvirus 1 = experiment: Minimum inhibitory concentration required to reduce herpes simplex virus-1 (KOS) induced cytopathogenicity by 50% in primary rabbit kidney cells(PRK); type: functional; procedure, shortened: as §2
Raji = experiment: Dose required to inhibit Human B-Lymphoblast (Raji) cell proliferation by 50%; type: functional; settings: read-out: CD50 (the source's name)
Semliki Forest virus = experiment: Minimum inhibitory concentration required to reduce semliki forest virus induced cytopathogenicity by 50% in african green monkey (VeroB) cells; type: functional; procedure, shortened: as §2
[8] = test system: Vesicular stomatitis virus; experiment: Minimum inhibitory concentration required to reduce vesicular stomatitis virus induced cytopathogenicity by 50% in primary rabbit kidney cells (PRK); type: functional
L1210 = experiment: Dose required to inhibit Murine leukemia (L1210) cell proliferation by 50%; type: functional; settings: Mus musculus, read-out: CD50 (the source's name)
HeLa [9] = experiment: Minimum cytotoxic concentration required to cause a microscopically detectable alteration of normal cell morphology and show antiviral activity in HeLa cells; type: functional; settings: Homo sapiens
Procedure, shortened: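 HeLa cell cultures exposed to compound for the same duration as the antiviral assay, then examined microscopically. The minimum cytotoxic concentration is the lowest level causing detectable alteration of normal cell morphology. Values are in μg/mL.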

Sindbis virus = experiment: Minimum inhibitory concentration required to reduce Sindbis virus induced cytopathogenicity by 50% in african green monkey (VeroB) cells; type: functional; procedure, shortened: as §2
Vero [10] = experiment: Minimum inhibitory concentration required to reduce parainfluenza virus-3 induced cytopathogenicity by 50% in african green monkey (VeroB) cells; type: functional, Human respirovirus 3; settings: Chlorocebus sabaeus; procedure, shortened: as §2
Vero [11] = experiment: Minimum cytotoxic concentration required to cause a microscopically detectable alteration of normal cell morphology and show antiviral activity in african green monkey (Vero B) cells; type: functional; settings: Chlorocebus sabaeus

Compound | Ratio (Nucleic Acid [1]) | K app (Nucleic Acid [2]) [M⁻¹] | MIC [3] [µg/mL] | MIC (Human alphaherpesvirus 2) [µg/mL] | CC50 [4] [µg/mL] | K app (Nucleic Acid [5]) [M⁻¹] | CC50 (FM3A) [µg/mL] | MIC (Vero [6]) [µg/mL] | MCC (Oryctolagus cuniculus) [µg/mL] | MIC (HeLa [7]) [µg/mL] | MIC (Human alphaherpesvirus 1) [µg/mL] | CC50 (Raji) [µg/mL] | MIC (Semliki Forest virus) [µg/mL] | MIC [8] [µg/mL] | CC50 (L1210) [µg/mL] | MCC (HeLa [9]) [µg/mL] | MIC (Sindbis virus) [µg/mL] | MIC (Vero [10]) [µg/mL] | MCC (Vero [11]) [µg/mL]
CC(NC(=O)c1cc(NC(=O)c2cc(NC(=O)CNC(=N)N)cn2C)cn1C)C(=O)NC(C)C(=O)OC(C)(C)C (stereo not drawn) | 6.29 | 700 | > 200 | > 200 | > 100 | 4400 | > 100 | > 400 | >200 | > 400 | > 200 | 54.7 (≈ 97.7 µM) | > 400 | > 200 | > 100 | > 400 | > 400 | > 400 | > 400
Cn1cc(NC(=O)CNC(=N)N)cc1C(=O)NCCCNCCCCN | 5.26 | – | > 200 | > 400 | > 200 | – | > 200 | > 400 | >400 | > 400 | > 400 | > 200 | > 400 | > 400 | > 200 | > 400 | > 400 | > 200 | > 400
Cn1cc(NC(=O)c2cc([N+](=O)[O-])cn2C)cc1C(=O)NCCCNCCCCN | 5.37 | 82000 | > 200 | > 200 | > 100 | 440000 | – | > 200 | >200 | > 400 | > 200 | > 100 | > 400 | > 100 | > 100 | > 400 | > 400 | > 200 | > 400
Cn1c(C(=O)NCCC(=N)N)ccc1[N+](=O)[O-] | – | < 100 | > 100 | > 100 | > 50 | < 100 | – | > 100 | >400 | > 400 | > 200 | > 50 | > 200 | > 400 | > 50 | > 400 | > 200 | 100 (≈ 418 µM) | > 400
Cn1cc(NC(=O)c2cc([N+](=O)[O-])cn2C)cc1C(=O)O | – | – | > 400 | > 400 | > 100 | – | > 100 | 150 (≈ 513 µM) | >400 | > 400 | > 400 | > 100 | > 400 | > 400 | > 100 | > 400 | > 400 | > 200 | > 400
Cn1cc(NC(=O)c2cc(NC(=O)c3cc(NC=O)cn3C)cn2C)cc1C(=O)NCCC(=N)N | 3400 | 25000 | – | – | – | 8.5e+07 | – | – | – | – | – | – | – | – | – | – | – | – | –
Cn1cc([N+](=O)[O-])cc1C(=O)O | – | – | > 400 | > 400 | > 100 | – | > 100 | > 200 | >400 | > 400 | > 400 | > 100 | > 400 | > 400 | > 100 | > 400 | > 400 | > 400 | > 400
C[C@H](NC(=O)[C@H](C)NC(=O)[C@H](C)NC(=O)c1cc(NC(=O)c2cc(NC(=O)CNC(=N)N)cn2C)cn1C)C(=O)O | < 0.02 | 5000 | > 200 | > 400 | > 100 | < 100 | > 100 | > 400 | >400 | > 400 | > 400 | > 100 | > 400 | > 400 | > 100 | > 400 | > 400 | > 400 | > 400
CC(NC(=O)C(C)NC(=O)c1cc(NC(=O)c2cc(NC(=O)CNC(=N)N)cn2C)cn1C)C(=O)O (stereo not drawn) | 1 | 1200 | > 200 | > 400 | > 100 | 1200 | > 100 | > 400 | >400 | > 400 | > 400 | > 100 | > 400 | > 400 | > 100 | > 400 | > 400 | > 400 | > 400
C[C@H](NC(=O)c1cc(NC(=O)c2cc(NC(=O)CNC(=N)N)cn2C)cn1C)C(=O)N[C@@H](C)C(=O)N[C@@H](C)C(=O)OC(C)(C)C | 6.06 | 3300 | > 200 | > 100 | > 100 | 20000 | > 100 | > 200 | 400 | > 400 | > 100 | > 100 | > 400 | > 200 | > 100 | > 400 | > 400 | > 400 | > 400
CC(NC(=O)c1cc(NC(=O)c2cc([N+](=O)[O-])cn2C)cn1C)C(=O)NC(C)C(=O)OC(C)(C)C (stereo not drawn) | 0.033 | 20000 | > 200 | > 200 | 29 (≈ 59.1 µM) | 650 | 27.2 (≈ 55.5 µM) | > 200 | >400 | > 200 | > 100 | 33 (≈ 67.3 µM) | > 200 | > 100 | 28.8 (≈ 58.7 µM) | > 400 | > 100 | > 200 | > 200
CC(NC(=O)c1cc(NC(=O)c2cc(NC(=O)CNC(=N)N)cn2C)cn1C)C(=O)OC(C)(C)C (stereo not drawn) | 0.87 | 10000 | > 400 | > 400 | > 100 | 8700 | > 100 | > 400 | >400 | > 400 | > 400 | > 100 | > 400 | > 400 | > 100 | > 400 | > 400 | > 400 | > 400
Cn1cc([N+](=O)[O-])cc1C(=O)NCCC(=N)N | – | < 100 | > 200 | > 200 | > 50 | < 100 | – | > 200 | >400 | > 400 | > 200 | > 50 | > 200 | > 400 | > 50 | > 400 | > 200 | > 200 | > 400
COC(=O)c1ccc([N+](=O)[O-])n1C | – | – | > 200 | > 400 | 66 (≈ 358 µM) | – | 84.7 (≈ 460 µM) | > 200 | >400 | > 400 | > 400 | 62.4 (≈ 339 µM) | > 400 | > 400 | 28 (≈ 152 µM) | 400 | > 400 | > 100 | 400
COC(=O)c1cc(NC(=O)c2cc([N+](=O)[O-])cn2C)cn1C | – | – | > 10 | > 10 | > 100 | – | > 100 | > 10 | >40 | > 40 | > 10 | > 100 | > 10 | > 40 | > 100 | > 40 | > 10 | > 10 | > 40
CC(NC(=O)c1cc(NC(=O)c2cc(NC(=O)CNC(=N)N)cn2C)cn1C)C(=O)O (stereo not drawn) | – | < 100 | > 200 | > 200 | > 100 | < 100 | > 100 | > 200 | >200 | > 200 | > 200 | > 100 | > 200 | > 200 | > 100 | > 200 | > 200 | > 200 | > 200
